Shown are actives, neighbours in structure and some others; about 2.5% of the full set was active somewhere.
MC4R ag barr = agonists of human melanocortin 4 receptor (MC4R) beta-arrestin; P32245; U2OS MC4R beta-arrestin complementation, luminescence; percent of melanotan II response, DMSO zero; activation, % at 8.9 µM; 360,000 compounds, 0.98% hits;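 active = activation above a per-plate cutoff, the mean activation of sample wells on that plate plus 3 SD, cut at about 8% in these data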
Target sequence (P32245 whole entry, looked up): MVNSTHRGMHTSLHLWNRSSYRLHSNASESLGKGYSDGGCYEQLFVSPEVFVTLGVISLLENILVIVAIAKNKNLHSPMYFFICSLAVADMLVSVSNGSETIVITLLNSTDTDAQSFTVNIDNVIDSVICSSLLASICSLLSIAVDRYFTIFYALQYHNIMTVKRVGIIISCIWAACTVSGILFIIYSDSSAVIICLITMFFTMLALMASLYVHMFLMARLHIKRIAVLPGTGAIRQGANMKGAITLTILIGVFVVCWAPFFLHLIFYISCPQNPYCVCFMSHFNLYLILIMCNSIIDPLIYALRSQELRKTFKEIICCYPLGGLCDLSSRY
Exocytosis inh = blocks lytic granule exocytosis; TALL-104 LAMP-1 surface exposure, flow cytometry; cells stimulated with thapsigargin and PMA; inhibition, % at 10 µM; 360,000 compounds, 0.66% hits; AID 651702;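 active = inhibition above about 55%, limit read from the data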
A1 inh = inhibitors of the anti-apoptotic protein A1, read as caspase activation. MEF A1-2A-BIM cells, Caspase-Glo 3/7 luminescence, 3 h; percent of clofoctol response, vehicle zero. AID 2462. caspase activation, % (concentration not given with the values). 330,000 compounds, 0.066% hits;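 active = over half of replicate activation scores above 10%, or exactly half above 10 with the replicate mean above 10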
MC4R antagonist = blocks human MC4R cAMP signaling; P32245; MC4R-expressing cells, MTII-stimulated cAMP, LANCE TR-FRET; inhibition, % at 6.5 µM; 360,000 compounds, 0.48% hits;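 active = inhibition above its plate's cutoff, the mean of tested wells on that plate plus 3 SD, cut at about 29% in these data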
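material = U2OS cells stably expressing human melanocortin 4 receptor (MC4R) | also added = Melanotan II challenge | dosing = single nominal compound dose of 6.5 µM | detection = TR-FRET with Eu-cAMP and labeled anti-cAMP, 671 nm | replication = singlicate | timing = compound 30 min, challenge 1 h, detection 1 h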
NTR1 ag = agonists of human neurotensin receptor NTR1 | activation, % at 20 µM | NTR1-U2OS beta-arrestin-GFP spot imaging, agonist mode | 330,000 compounds, 0.17% hits | AID 493036;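 active = activation at or above 40% of the spot to cytoplasm intensity ratio, with at least 20 cells analyzed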
Target sequence (P30989 whole entry, looked up): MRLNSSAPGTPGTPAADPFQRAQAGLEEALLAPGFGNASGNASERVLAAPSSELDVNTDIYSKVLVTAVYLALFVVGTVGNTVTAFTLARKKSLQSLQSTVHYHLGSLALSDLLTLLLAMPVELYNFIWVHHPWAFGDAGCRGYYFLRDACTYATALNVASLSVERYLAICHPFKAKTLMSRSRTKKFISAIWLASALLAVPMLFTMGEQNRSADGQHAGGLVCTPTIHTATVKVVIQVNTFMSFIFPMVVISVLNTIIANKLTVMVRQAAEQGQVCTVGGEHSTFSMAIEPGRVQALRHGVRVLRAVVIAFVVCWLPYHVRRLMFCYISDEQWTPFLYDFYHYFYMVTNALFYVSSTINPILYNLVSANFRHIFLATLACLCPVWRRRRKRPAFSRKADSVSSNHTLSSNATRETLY
sPLA2-III inh = Inhibits HGIII-sPLA2 liposome hydrolysis, primary screen. inhibition, % at 12.2 µM. Q9NZ20. QFRET BODIPY PC-A2 liposome hydrolysis, fluorescence. 370,000 compounds, 0.56% hits. AID 743126;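 active = inhibition above mean plus 3 SD of compounds lying within the high and low control bounds, cut at about 19% in these data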
Of the large screens only hits and unclear results are named; the others gave an inactive call.

COc1ccc2cc(C)c3nnc(SCC(=O)Nc4nc(-c5ccc(F)cc5)cs4)n3c2c1	A1 inh 16
COc1ccc(CNC(=O)C(c2ccc(C)o2)N(C(=O)c2snc(C(N)=O)c2N)c2ccccc2OC)cc1 (stereo not given)	Exocytosis inh 72.6
CCN1C(=O)/C(=C/c2ccc(C)o2)N(C)C1=S	Exocytosis inh 58.0
CSc1ccccc1NC(=O)CSc1cccc[n+]1[O-]	none
COc1ccc(CNC(=O)COC(=O)c2cc(-c3ccc(Cl)s3)nc3ccccc23)cc1	MC4R ag barr 9.2
Cc1ccc(CN2C(=O)N/C(=C\c3ccc(N4CCOCC4)cc3)C2=O)cc1	MC4R ag barr 8.6
O=C(N/N=C/c1cc(Br)c(O)c(Br)c1O)c1cccnc1	Exocytosis inh 65.0
COc1ccc(-n2c(SCC(=O)Nc3ccc(S(=O)(=O)Nc4nccs4)cc3)nnc2-c2cccs2)cc1	none (no result: MC4R ag barr, Exocytosis inh, A1 inh, MC4R antagonist, NTR1 ag)
COc1cccc(C(=O)NCC2(c3ccccc3)CCCC2)c1	none
CCOC(=O)c1oc2ccccc2c1NC(=O)CN1CCN(C)CC1	A1 inh 17.1
C#CCOCCOCCOCCNc1nc(N2CCN(C(=O)CCCCCCCCCCNC(=O)[C@H](CCCCN)n3cc(C[C@@H](C)CC)nn3)CC2)nc(N2CCN(C(=O)CCCCCCCCCCNC(=O)[C@H](CCCN=C(N)N)n3cc(C[C@@H](C)CC)nn3)CC2)n1	MC4R antagonist 83.1 (no result: sPLA2-III inh)
Cc1noc(C)c1COc1ccc(C(=O)OC(C)C(=O)Nc2ccc(N3CCOCC3)cc2)cc1 (stereo not given)	A1 inh 5.8
Cc1ccc(-c2cc(C(=O)NN=Cc3cc(Br)ccc3O)[nH]n2)cc1C	none (no result: MC4R ag barr, Exocytosis inh, A1 inh, MC4R antagonist, NTR1 ag)
CC(C)CCNC(=S)Nc1ccccn1	none
O=c1[nH]c(Cc2cccc(C(F)(F)F)c2)nc2ccccc12	MC4R ag barr 9.0
Cc1ccc(-c2nc(=S)c3c(n2Cc2ccco2)CC(C)(C)OC3)cc1	Exocytosis inh 61.1 (no result: sPLA2-III inh)
C=CCOC(=O)C1=C(C)NC(=S)NC1/C=C/c1ccccc1 (stereo not given)	Exocytosis inh 66.2
COc1cccc2sc(N(CCCN(C)C)C(=O)c3ccc(S(=O)(=O)N4CCc5ccccc5C4)cc3)nc12	MC4R ag barr 9.0
COc1ccc(Cn2c(-c3ccccc3)nc3c(c(=O)c4ccccc4n3C)c2=O)cc1	none
CC1CC(Nc2ccccc2)c2ccccc2N1C(=O)c1ccco1 (stereo not given)	none
CCOCC(=O)Nc1cccc(C(=O)OCC)c1	none
CCN(CC)CCN1C(=O)C(=O)/C(=C(/O)c2ccc3c(c2)CC(C)O3)C1c1ccc(OC)cc1 (stereo not given)	Exocytosis inh 92
CCN(CC)CCN1C(=O)/C(=C\c2ccc(Cl)c([N+](=O)[O-])c2)SC1=Nc1ccc(OC)cc1	Exocytosis inh 93
Cc1c(CCOC(=O)C23CC4CC(CC(C)(C4)C2)C3)sc[n+]1CC(=O)c1ccccc1	MC4R ag barr 9.3
C/C(=N\Nc1nc2ccccc2[nH]1)c1ccc([N+](=O)[O-])cc1	MC4R ag barr 9.5
O=C1/C(=C/c2cccnc2)Oc2cc(OS(=O)(=O)c3ccc(Cl)cc3)ccc21	none
COc1ccc(/C=N/NC(=O)c2ccc(Cl)cc2)cc1Cn1cc(Cl)cn1	MC4R ag barr 8.7
CCCN1C(=O)/C(=C/c2ccc(C)s2)SC1=Nc1ccc(OC)cc1	none
COCC(=O)N(Cc1ccccc1)c1ccccc1C(=O)Nc1cc(OC)ccc1OC	none (no result: MC4R ag barr, Exocytosis inh, A1 inh, MC4R antagonist, NTR1 ag)
O=C(NNC(=O)c1ccncc1)Nc1cccc([N+](=O)[O-])c1	Exocytosis inh 90
COC(=O)Cc1ccc(NC(=S)NNC(=O)c2ccccc2Br)cc1	none
COc1ccc(C)c2sc(N(CCN(C)C)C(=O)/C=C/c3cccs3)nc12	MC4R ag barr 29
Cc1c(C=O)c(C=O)c(C)n1Cc1ccccc1	A1 inh 9.3
COc1ccccc1C(=O)COC(=O)c1ccc(-n2cnnn2)cc1	A1 inh inconclusive
COc1cc2cc(/C=C/C(=O)c3ccco3)c(Cl)nc2cc1OC	none
Cc1cc(C)cc(NC(=O)Cn2nnc(C(=O)NCc3ccccc3Cl)c2N)c1	MC4R ag barr 10
CC(C)c1ccc2[nH]c(O)c(N=NC(=O)c3cccc(S(=O)(=O)Nc4ccc(Cl)cc4)c3)c2c1	A1 inh 13
O=C(CCl)N(c1ccccc1)C1CCCCC1	MC4R ag barr 9.1
O=C(Nc1cccc([N+](=O)[O-])c1)c1ccc(CSc2ccccc2)cc1	MC4R ag barr 15
COc1cccc(C(=O)N[C@@H](Cc2cccnc2)C(=O)N2CCC[C@H]2C(=O)NCCc2ccccc2Cl)c1	none (no result: MC4R ag barr, Exocytosis inh, A1 inh, MC4R antagonist, NTR1 ag)
Cc1nn(Cc2ccccc2Cl)c(C)c1C(=O)N(C)CC(=O)Nc1cccc(F)c1	none
CCOc1ccc(N(CC(=O)NCCOc2ccc(C)cc2)S(=O)(=O)c2ccccc2)cc1	none
O=C1NC(=S)S/C1=C/c1ccc(OC(=O)c2ccco2)cc1	Exocytosis inh 79
CCOC(=O)/C(=C\c1cccnc1)C(=O)c1cc(C(C)=O)c(Nc2ccccc2)s1	Exocytosis inh 60, A1 inh 22 (no result: sPLA2-III inh)
COc1ccc(/C=C2\SC(=S)N(CCCC(=O)N3CCN(C)CC3)C2=O)cc1	Exocytosis inh 62.7
COC(=O)[C@]12C[C@H](CC(=O)NCc3cccc4ccccc34)C(=O)N(CCc3ccc(OC)c(OC)c3)C1=C[C@H](COCc1ccccc1)O[C@@H]2C	none (no result: MC4R ag barr, Exocytosis inh, A1 inh, MC4R antagonist, NTR1 ag)
Cc1nn(Cc2ccccc2Cl)c(C)c1NC(=O)c1ccn(C)n1	none
Nc1c(C(=O)Nc2ccc3c(c2)OCCO3)nnn1Cc1ccc(Br)cc1	MC4R ag barr 8.4
COc1ccc(CC(=O)n2nc(-c3ccccc3)nc2NCc2ccco2)cc1	none
O=C(CCc1ccccn1)N1CCCC(N2CCN(c3ccc(F)cc3)CC2)C1 (stereo not given)	none (no result: A1 inh)
CCC[C@H]1[C@@H](NC(=O)c2ccc(OC)cc2)CC[C@@]23CCCN2C(=O)CCC[C@@H]13	none (no result: MC4R ag barr, Exocytosis inh, A1 inh, MC4R antagonist, NTR1 ag)
COc1ccc(NC2=NC(=S)N(c3ccccc3C)C23CCCCC3)cc1	none
COc1cc(CNc2ccc3[nH]c(=O)[nH]c3c2)ccc1OCc1ccccc1C	none
